Assay outcomes deposited in PubChem BioAssay by several laboratories.
The list is not random: actives were taken first. Their share in the collection is about 3.4%.
LANA-H2A inh: blocks KSHV LANA binding to histone H2A/H2B; Q9QR71; cell-free LANA-H2A/H2B peptide, fluorescence polarization; inhibition, % (test concentration not listed); 320,000 compounds, 0.6% hits; in the data active means inhibition mostly above about 10%, no sharp cut-off; inactive means mostly below about 6.7%
Target sequence (Q9QR71 whole entry, looked up): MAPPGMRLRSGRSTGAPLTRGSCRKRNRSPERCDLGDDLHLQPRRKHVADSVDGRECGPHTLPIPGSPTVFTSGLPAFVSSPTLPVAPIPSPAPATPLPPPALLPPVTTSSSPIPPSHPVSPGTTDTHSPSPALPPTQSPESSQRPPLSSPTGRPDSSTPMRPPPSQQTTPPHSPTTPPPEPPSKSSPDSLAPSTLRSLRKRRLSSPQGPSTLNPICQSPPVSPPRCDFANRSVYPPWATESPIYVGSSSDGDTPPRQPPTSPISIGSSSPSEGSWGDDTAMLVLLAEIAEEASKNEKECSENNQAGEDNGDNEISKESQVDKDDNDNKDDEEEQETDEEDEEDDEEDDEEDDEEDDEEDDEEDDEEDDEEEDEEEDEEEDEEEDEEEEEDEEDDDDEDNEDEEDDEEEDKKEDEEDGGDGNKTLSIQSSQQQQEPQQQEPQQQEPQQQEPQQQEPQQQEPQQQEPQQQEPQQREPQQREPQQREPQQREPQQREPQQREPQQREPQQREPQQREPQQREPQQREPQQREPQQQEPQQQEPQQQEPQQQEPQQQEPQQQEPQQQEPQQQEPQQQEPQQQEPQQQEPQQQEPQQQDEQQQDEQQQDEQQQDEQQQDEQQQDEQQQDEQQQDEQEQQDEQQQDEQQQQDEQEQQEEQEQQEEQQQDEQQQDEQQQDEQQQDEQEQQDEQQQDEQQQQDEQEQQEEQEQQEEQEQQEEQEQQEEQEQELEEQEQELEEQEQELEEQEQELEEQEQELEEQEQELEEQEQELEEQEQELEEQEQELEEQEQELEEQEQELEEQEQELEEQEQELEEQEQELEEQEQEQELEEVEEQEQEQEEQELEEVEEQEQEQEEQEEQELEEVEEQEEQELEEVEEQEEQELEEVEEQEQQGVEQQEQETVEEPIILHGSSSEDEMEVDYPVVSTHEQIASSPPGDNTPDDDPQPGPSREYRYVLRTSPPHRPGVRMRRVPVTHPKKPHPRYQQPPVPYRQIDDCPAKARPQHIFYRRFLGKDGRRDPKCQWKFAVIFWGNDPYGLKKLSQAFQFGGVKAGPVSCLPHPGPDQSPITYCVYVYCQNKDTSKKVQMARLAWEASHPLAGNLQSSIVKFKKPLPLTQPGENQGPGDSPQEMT
TRPML3 ag: activates the human TRPML3 channel. HEK293 TRPML3-YFP, Fluo-8 calcium fluorescence; 100% = the carbachol control signal. activation, % at 3 µM. 220,000 compounds, 0.29% hits. AID 1448;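 active means activation above its plate's cutoff, the mean activation of the plate's test wells plus 3 SD, cut at about 12% in these data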;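 further: 0% = DMSO only wells and 100% = carbachol wells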
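Test system: TRPML3-YFP stable HEK293 cells. Doses: single point at 3 µM. Incubation: dye loading 1 h 37 °C then 30 min ambient, 125 s read. Signal: Fluo-8 calcium dye fluorescence, ex 470-495, em 515-575 nm. Measure: percent activation from peak-to-basal fluorescence ratio, scaled between DMSO and carbachol.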
TAAR1 agonist: agonists of human TAAR1; Q96RJ0; CHO RD-HGA16 TAAR1, Fluo-8 calcium fluorescence; vehicle wells 0%, saturating PEA agonist 100%; activation, % at 3 µM; 360,000 compounds, 0.99% hits;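 active means activation above the mean activation of all test compounds in the run plus 3 SD, cut at about 38% in these data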
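System: CHO RD-HGA16 cells carrying human TAAR1 plus Gα16; Incubation: 17-24 h seeding, 75 min 37 °C dye, 30 min RT; Measured by: Fluo-8 fluorescence, 5 s baseline then 140 s kinetic read; Control set: DMSO and PEA EC100; Replication: single well for each compound.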
TAAR1 antag: antagonists of human TAAR1; Q96RJ0; inhibition, % at 3 µM; AID 624466; 360,000 compounds, 1.5% hits; CHO RD-HGA16 TAAR1, Fluo-8 calcium fluorescence, antagonist;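 active means inhibition above a per-plate cutoff, the mean inhibition of test compounds on that plate plus 3 SD, cut at about 49% in these data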;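 further: 0% = DMSO plus EC80 beta-PEA response and 100% = DMSO alone without agonist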
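Test system – hTAAR1-expressing CHO RD-HGA16 cells, Gα16-coupled · Also added – β-PEA at EC80 concentration, post-compound challenge · Compound – 3 µM, single point · Incubation – dye loading 75 min at 37 °C, then 30 min room temperature · Measured by – Fluo-8 intracellular calcium dye fluorescence, real-time kinetic reads · Benchmarks – vehicle and agonist controls · Replicates – singlicate, one well per test compound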
zfTRPN1 agonist: agonists of zebrafish TRPN1 channel; activation, % at 3 µM; 220,000 compounds, 0.18% hits; HEK293 zebrafish TRPN1-YFP, Fluo-8 calcium fluorescence; 100% = response to 87 µM carbachol;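 active means activation above its plate's cutoff, the mean activation of test wells on that plate plus 3 SD, cut at about 19% in these data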;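 further: 0% = DMSO alone and 100% = 87 µM carbachol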
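Material: zebrafish TRPN1-YFP in HEK293 cells. Doses: one dose of 3 µM, 0.3% DMSO. Incubation: dye 1 h 37 °C plus 30 min RT. Measured by: intracellular calcium fluorescence with Fluo-8.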
GPR7 antag: human neuropeptides B/W receptor 1 antagonism; GPR7-expressing cells, fluorescence antagonist assay; inhibition, % at 4.4 µM; 290,000 compounds, 1.1% hits; AID 1861; in the data active means inhibition above about 16%, passing the limit was not always enough;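 further: cells stimulated with the agonist NPW; 0% = agonist with vehicle and 100% = vehicle without agonist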
* marks the source's active call; other numbers are inactive results; · = not tested or not shown; + = active, no number; ! = a repeat was not active.

SMILES | LANA-H2A inh | TRPML3 ag | TAAR1 agonist | TAAR1 antag | zfTRPN1 agonist | GPR7 antag
O=C(CCC(=O)Nc1ccc(Br)cc1)N/N=C/c1ccccc1O | 0 | · | 38* | 47 | · | 8
CC(=O)Nc1ccc(S(=O)(=O)NCCC(=O)OCc2nc(N)nc(Nc3ccccc3C)n2)cc1 | 157* | · | · | · | · | ·
COc1ccc(-n2nc(C(=O)NCC(=O)N3CCN(c4ccccn4)CC3)c3ccccc3c2=O)cc1 | 0 | 0 | 16 | 24 | 1 | 1
CCOC(=O)c1cc(-c2ccc(OC)cc2)nc2c1c(C)nn2CCC#N | 7 | -1 | 9 | 6 | -2 | 19*
Cc1cc(C)nc(Nc2n[nH]c(-c3ccccc3Br)n2)n1 | 18* | 1 | 20 | -4 | -1 | -10
Cc1ccc(S(=O)(=O)C=CS(=O)(=O)c2ccc(C)cc2)cc1 | · | · | 28 | 50* | · | ·
OC(CNCc1ccccc1F)(c1ccc(F)cc1)c1ccc(F)cc1 | -3 | 1 | 0 | 3 | -2 | 9
NC(c1csc(Nc2nccc(C(F)(F)F)n2)n1)C1CCCCC1 (stereo not given) | · | · | 44* | 30 | · | ·
COC(=O)C1CCN(C(=O)C(C)Oc2ccc(Cl)cc2Cl)CC1 (stereo not given) | 3 | 0 | · | · | 2 | 20*
O=C(Nc1ccc(C(=O)N2CCOCC2)cc1)c1cc(-c2cccnc2)nc2ccc(Br)cc12 | -1 | 1 | 20 | 53* | 7 | 3
COc1ccc(NC(=O)CN2C(=O)NC3(CCCc4ccccc43)C2=O)c(OC)c1 (stereo not given) | -4 | · | 6 | 7 | · | ·
COC(=O)[C@]12C[C@H](CC(=O)NCCCN3CCCC3=O)C(=O)N(Cc3ccc4c(c3)OCO4)C1=C[C@H](C(C)(C)C)O[C@@H]2C | · | · | 0 | 6 | · | ·
COc1ccc2nc(NC3=NC(C(=O)Nc4ccc(C)cc4)CC(=O)N3)nc(C)c2c1 (stereo not given) | 3 | 0 | · | · | 1 | -16
Cc1ccc(-c2nnc(-c3cccc(NC(=O)c4cccs4)c3)o2)cc1 | 0 | 0 | 4 | 52* | 1 | -13
CN(C(=O)COc1ccc(Cl)cc1Br)C1CCCCC1 | 53* | · | -2 | -4 | · | -6
COC(=O)c1cc2c(c3c4cc(OC)ccc4n(S(=O)(=O)c4ccc(OC)cc4)c13)C(=O)N(Cc1ccco1)C2 | · | · | 3 | -30 | · | ·
COc1ccc(Cl)cc1N(CC(=O)N1CCCC1)S(=O)(=O)c1ccc(C)cc1 | -1 | · | -2 | -21 | · | -1
COc1ccc2c(c1OC)C(=O)N1c3ccccc3C(=O)N(c3ccccc3F)C21 (stereo not given) | 1 | 1 | 18 | 66* | 0 | -3
CN(C)S(=O)(=O)c1ccc(-c2csc(N/N=C/c3ccc(O)cc3)n2)cc1 | -5 | 2 | 27 | 77* | 7 | 16
CC(=O)Nc1cccc(NC(=O)CSc2n[nH]c(-c3ccccc3)n2)c1 | 20* | · | 3 | 6 | · | ·
COc1ccc(-n2nc(C(=O)NCC(=O)N3CCN(c4ccccn4)CC3)c3ccccc3c2=O)cc1OC | -2 | 0 | 12 | 57* | 0 | -11
CN(C)c1ccc(/C=C/C(=O)c2cccnc2)cc1 | -8 | 33* | 32 | 9 | 43* | 12
COc1ccc(/C(N)=N/OC(=O)N2CCOCC2)cc1 | 14* | 1 | 1 | -4 | 2 | 3
CCOC(=O)C1=CCN(S(=O)(=O)c2ccc([N+](=O)[O-])cc2)C1c1ccc(C)cc1 (stereo not given) | · | · | 1 | 32 | · | ·
CC(C)(C)CC(C)(C)c1ccc(OCCOCC[N+](C)(C)Cc2ccccc2)cc1 | 7 | · | 40* | 3 | · | ·
SMILES | LANA-H2A inh | TRPML3 ag | TAAR1 agonist | TAAR1 antag | zfTRPN1 agonist | GPR7 antag
COc1ccccc1N1CCN(C(=O)c2ccc(N3CCCCS3(=O)=O)cc2)CC1 | 4 | · | 4 | -6 | · | -2
CN1[C@@H]2CC(OC(=O)[C@H](CO)c3ccccc3)C[C@H]1[C@@H]1O[C@@H]12 (stereo not given in full) | 27*! | 1 | 3 | -13 | 0 | -14
CC(=O)Nc1cc(-c2ccccc2)cn2c(-c3ccc(F)cc3)cnc12 | · | · | 6 | 49* | · | ·
NC(=O)c1ccc(NCCc2cccs2)cc1 | · | · | 15 | -21 | · | ·
Cc1cc(C)nc(NC(=NCCc2c[nH]c3ccccc23)NC(=O)Nc2ccc(Cl)c(Cl)c2)n1 | 1 | 1 | 6 | -5 | 0 | -2
COc1cc(/C=C2\SC(=S)N(NS(=O)(=O)c3ccc(C)cc3)C2=O)ccc1O | -8 | 24* | 31 | 37 | 37* | -19
N#C/C(=C\Nc1ccc2cn[nH]c2c1)c1nc(-c2ccccc2)cs1 | · | 0 | 0 | 2 | 0 | -6
Cc1cccc2c(N=NC(=O)c3ccc(NS(=O)(=O)c4cccs4)cc3)c(O)[nH]c12 | 4 | · | 5 | 56* | · | ·
CCOC(=O)N1CCC(NC(=O)c2cc(C(=O)NCc3ccc(F)cc3)ccc2CO)CC1 | -1 | 1 | 56* | 0 | 1 | 3
COc1ccccc1N(CC(=O)N(C)Cc1ccccc1)S(=O)(=O)c1cccs1 | + | · | 7 | -17 | · | ·
O=C(N/C(=C\c1ccco1)C(=O)N1CCCC1CO)c1ccccc1 (stereo not given) | 21* | · | 2 | -29 | · | -1
CCCCCCSc1ccc([C@@H]2[C@@H]3C(=O)N(C)C(=O)[C@@H]3[C@]3(C(=O)OC)CCCCN23)cc1OC | 4 | · | 2 | 12 | · | ·
CC(NC(=O)Cc1ccc(NS(=O)(=O)c2cccc(C(F)(F)F)c2)cc1)c1ccccn1 (stereo not given) | -10 | · | -3 | -6 | · | -6
O=C(Nc1ccc2c(c1)OCO2)c1csc([C@H]2C[C@H](O)[C@@H](CO)O2)n1 | · | · | 1 | 4 | · | ·
O=[N+]([O-])c1cccc(-c2nc(-c3cccs3)c(-c3cccs3)[nH]2)c1 | 0 | 0 | 5 | 58* | 0 | -4
COc1ccc(Cc2nnc(NC(=O)CSc3ccc(C)cc3)s2)cc1OC | -2 | 2 | 112* | 87* | 10 | -8
COCc1cc(N2CCN(C(=O)OC(C)(C)C)C[C@@H]2C)ccc1N1CC[C@@H](O)C1 | · | · | 2 | -2 | · | ·
CSc1ccccc1NC(=O)CN1CCN(c2ccccn2)CC1 | 0 | · | 5 | 5 | · | -7
CCc1noc2c1/C(=N\O)CC(c1ccccc1)C2 (stereo not given) | 3 | -2 | 3 | -9 | -1 | 22
C=CS(=O)(=O)N(Cc1ccccc1)[C@H](CO)CC(C)C | · | · | -1 | 2 | · | ·
CCOc1ccc(-c2cc(C(=O)NC3CCCCC3)[nH]n2)c(C)c1 | · | · | -3 | -14 | · | ·
O=C(NCc1cccnc1)/C(=C/c1ccc(-c2ccc(Cl)cc2)o1)S(=O)(=O)c1ccccc1 | 3 | 0 | 8 | 13 | 3 | 27*
CCC1Sc2ccc(S(=O)(=O)CCC(=O)Nc3cccc(Br)c3)cc2NC1=O (stereo not given) | 0 | · | 7 | 49* | · | -8
O=C(Nc1ccccc1-c1nc2ccccc2[nH]1)c1ccc(S(=O)(=O)N2CCCCC2)cc1 | · | 1 | 16 | 19 | 1 | 13
